Results: ChEMBL document CHEMBL1128227, “Cosalane analogues with enhanced potencies as inhibitors of HIV-1 protease and integrase” (J Med Chem, 1995)

Experiments:
Vero [1] = assay: Anti viral activity against Vero cellular cytotoxicity by minimum cytotoxic concentration that causes a microscopically detectable alteration of normal cell morphology after 2 day of treatment.; type: functional; details: Chlorocebus sabaeus, 48 h
MOLT-4 [2] = assay: Gaint cell formation between HIV-1 (HTLV-IIIB) infected HUT-78 cells and uninfected MOLT-4(clone-8)cells; type: functional, cell-based; details: Homo sapiens
Summary of the method: (§1)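 Syncytium assay: HUT-78 cells persistently infected with HIV-1 (HTLV-IIIB) or HIV-2 (LAV-2ROD) were co-cultured with uninfected MOLT-4 (clone 8) cells, and giant-cell formation was scored. Compounds tested as ammonium salts. Values are means of at least two experiments.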

[3] = target: Human immunodeficiency virus type 1 integrase (Human immunodeficiency virus 1, UniProt Q7ZJM1); assay: Inhibition of HIV -1 Integrase
Sequence of Human immunodeficiency virus type 1 integrase (Q7ZJM1 whole entry): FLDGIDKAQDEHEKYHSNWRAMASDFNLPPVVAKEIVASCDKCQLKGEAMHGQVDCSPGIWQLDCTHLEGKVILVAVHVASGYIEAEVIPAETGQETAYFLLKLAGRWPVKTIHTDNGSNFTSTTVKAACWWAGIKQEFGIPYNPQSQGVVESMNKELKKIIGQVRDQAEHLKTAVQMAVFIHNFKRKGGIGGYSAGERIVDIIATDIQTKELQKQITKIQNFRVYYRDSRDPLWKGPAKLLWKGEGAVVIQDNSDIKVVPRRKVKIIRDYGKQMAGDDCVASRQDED
Summary of the method: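 Purified HIV-1 integrase. 3'-processing and strand-transfer (integration) activities were measured with synthetic double-stranded oligonucleotides mimicking viral DNA ends. Compounds tested as ammonium salts. Values are means of at least two experiments.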

HEL [4] = assay: Antiviral activity was determined against Vaccinia virus in HEL cells by measuring concentration required to reduce virus induced cytopathogenicity by 50%.; type: functional, cell-based; details: Homo sapiens
CCRF-CEM [5] = assay: Cytotoxical effect against CEM cell lines was determined by reduction of cellular viability. data represent mean value of at least two separate experiments.; type: functional; details: Homo sapiens
Summary of the method: (§2)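 Compounds tested as ammonium salts. Cytotoxicity in CEM-SS, MT-4 or PBL cultures taken from the reduction in cellular viability. Values are means of at least two separate experiments.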

HEL [6] = assay: Anti viral activity against HEL cytotoxicity by minimum cytotoxic concentration that causes a microscopically detectable alteration of normal cell morphology after 2 day of treatment.; type: functional; details: Homo sapiens, 48 h
MDCK [7] = assay: Antiviral activity was determined against Influenza virus A(strain Ishikawa) in MDCK cells by measuring concentration required to reduce virus induced cytopathogenicity by 50%.; type: functional, cell-based; details: Canis lupus familiaris
Summary of the method: (§3)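 Tested in MDCK cells, with compound applied right after infection and left on. Cytopathic effect of influenza A (Ishikawa) or B (Singapore) was read at day 5 pi. IC50 is the concentration halving cytopathogenicity, in µg/mL.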

Vero [8] = assay: Antiviral activity was determined against Tacaribe virus in Vero cells by measuring concentration required to reduce virus induced cytopathogenicity by 50%.; type: functional, cell-based; details: Chlorocebus sabaeus
HEL [9] = assay: Antiviral activity was determined against Herpes simplex virus -1 TK- in HEL cells by measuring concentration required to reduce virus induced cytopathogenicity by 50%.; type: functional, cell-based; details: Homo sapiens
MT4 [10] = assay: Cytotoxical effect against MT-4 cell lines was determined by reduction of cellular viability. data represent mean value of at least two separate experiments.; type: functional; details: Homo sapiens; summary of the method: as §2
MOLT-4 [11] = assay: Gaint cell formation between HIV-2 (LAV-2 rod) infected HUT-78 cells and uninfected MOLT-4(clone-8)cells; type: functional, cell-based; details: Homo sapiens; summary of the method: as §1
HEL [12] = assay: Antiviral activity was determined against Herpes simplex virus -1 TK-/TK+ in HEL cells by measuring concentration required to reduce virus induced cytopathogenicity by 50%.; type: functional, cell-based; details: Homo sapiens
MT4 [13] = assay: Viral cytopathicity against HIV -I (HTLV-IIIb) strain determined in MT-4 cells; type: functional, cell-based; details: Homo sapiens
Vero [14] = assay: Antiviral activity was determined against Junin virus in Vero cells by measuring concentration required to reduce virus induced cytopathogenicity by 50%.; type: functional, cell-based; details: Chlorocebus sabaeus
HeLa [15] = assay: Anti viral activity against HeLa cytotoxicity by minimum cytotoxic concentration that causes a microscopically detectable alteration of normal cell morphology after 2 day of treatment.; type: functional; details: Homo sapiens, 48 h
HEL [16] = assay: Antiviral activity was determined against Vesicular stomatitis virus in HEL cells by measuring concentration required to reduce virus induced cytopathogenicity by 50%.; type: functional, cell-based; details: Homo sapiens
HeLa [17] = assay: Antiviral activity was determined against Respiratory syncytial virus(strain Long) in HeLa cells by measuring concentration required to reduce virus induced cytopathogenicity by 50%.; type: functional, cell-based; details: Homo sapiens
Summary of the method: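 RSV cytopathicity in HeLa cells. Compound added immediately after virus infection and left in the culture. Virus-induced cytopathogenicity scored at day 5 post-infection. IC50 in μg/mL.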

HEL [18] = assay: Antiviral activity was determined against Human cytomegalovirus (strain Davis) in HEL cells by measuring concentration required to reduce virus induced cytopathogenicity by 50%.; type: functional, cell-based
HEL [19] = assay: Antiviral activity was determined against (Herpes simplex virus -2) by concentration required to reduce virus induced cytopathogenicity by 50%.; type: functional, cell-based; details: Homo sapiens
[20] = target: Human immunodeficiency virus type 1 protease (Human immunodeficiency virus 1, UniProt Q72874); assay: Inhibition of HIV -1 protease
Summary of the method: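 Purified HIV-1 protease with the peptide substrate Ala-Ser-Glu-Asn-Tyr-Pro-Ile-Val-Glu-amide. Cleavage quantified by reverse-phase HPLC. Compounds tested as ammonium salts. Values are means of at least two experiments.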

MDCK [21] = assay: Antiviral activity was determined against Influenza virus B(strain Singapore) MDCK cells by measuring concentration required to reduce virus induced cytopathogenicity by 50%.; type: functional, cell-based; details: Canis lupus familiaris; summary of the method: as §3
Homo sapiens [22] = organism: Homo sapiens; assay: Cytotoxical effect against PBL cell lines was determined by reduction of cellular viability. data represent mean value of at least two separate experiments.; type: functional; summary of the method: as §2
HEL [23] = assay: Antiviral activity was determined against Herpes simplex virus -1 in HEL cells by measuring concentration required to reduce virus induced cytopathogenicity by 50%.; type: functional, cell-based; details: Homo sapiens
MT4 [24] = assay: Viral cytopathicity against HIV -2 (LAV-2 rod)strain determined in MT-4 cells; type: functional, cell-based; details: Homo sapiens
Homo sapiens [25] = organism: Homo sapiens; assay: Inhibition of p24 production in Peripheral blood lymphocytes; type: functional, organism-based
Summary of the method: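 Phytohemagglutinin-stimulated peripheral blood lymphocytes infected with HIV-1 WUJO. Read-out is virion-associated p24 production. Compounds tested as ammonium salts. Values are means of at least two experiments.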

MDCK [26] = assay: Anti viral activity against MDCK cytotoxicity by minimum cytotoxic concentration that causes a microscopically detectable alteration of normal cell morphology after 2 day of treatment.; type: functional; details: Canis lupus familiaris, 48 h
MT4 [27] = assay: Cytotoxical effect against MT-4 cell lines was determined by reduction of cellular viability; type: functional; details: Homo sapiens; summary of the method: as §2
Homo sapiens [28] = organism: Homo sapiens; assay: Cytotoxical effect against PBL cell lines was determined by reduction of cellular viability; type: functional; summary of the method: as §2
HeLa [29] = assay: Antiviral activity against HeLa cells by measuring minimum cytotoxic concentration that causes a microscopically detectable alteration of normal cell morphology after 2 day of treatment.; type: functional; details: Homo sapiens, 48 h
CCRF-CEM [30] = assay: Cytotoxical effect against CEM cell lines was determined by reduction of cellular viability; type: functional; details: Homo sapiens; summary of the method: as §2
HEL [31] = assay: Antiviral activity against HEL cells by measuring minimum cytotoxic concentration that causes a microscopically detectable alteration of normal cell morphology after 2 day of treatment.; type: functional; details: Homo sapiens, 48 h
Vero [32] = assay: Antiviral activity against Vero cells by measuring minimum cytotoxic concentration that causes a microscopically detectable alteration of normal cell morphology after 2 day of treatment.; type: functional; details: Chlorocebus sabaeus, 48 h
MDCK [33] = assay: Antiviral activity against MDCK cells by measuring minimum cytotoxic concentration that causes a microscopically detectable alteration of normal cell morphology after 2 day of treatment.; type: functional; details: Canis lupus familiaris, 48 h
MOLT-4 [34] = assay: Giant cell formation between HIV-1 (HTLV-IIIB) infected HUT-78 cells and uninfected MOLT-4(clone-8)cells; type: functional, cell-based; details: Homo sapiens; summary of the method: as §1
MOLT-4 [35] = assay: Giant cell formation between HIV-2 (LAV-2 rod) infected HUT-78 cells and uninfected MOLT-4(clone-8)cells; type: functional, cell-based; details: Homo sapiens; summary of the method: as §1

Compound `CCCCCC=C(c1cc(Cl)c(O)c(C(=O)NO)c1)c1cc(Cl)c(O)c(C(=O)NO)c1` has a CC50 (Vero [1]) of 5 µM, an IC50 (MOLT-4 [2]) of 8 µM and an IC50 [3] of 4 µM. For the same compound, the IC50 (HEL [4]) was 5 µM, the CC50 (CCRF-CEM [5]) was 36.2 µM and the CC50 (HEL [6]) was 20 µM. The IC50 (MDCK [7]) was greater than 4 µM, the IC50 (Vero [8]) was greater than 2000 nM and the IC50 (HEL [9]) was 5 µM. It also gave a CC50 (MT4 [10]) greater than 40 µM, an IC50 (MOLT-4 [11]) of 40 µM and an IC50 (HEL [12]) greater than 5 µM. It also gave an IC50 (MT4 [13]) of 21.9 µM, an IC50 (Vero [14]) greater than 2000 nM and a CC50 (HeLa [15]) of 4 µM. For the same compound, the IC50 (HEL [16]) was greater than 20 µM, the IC50 (HeLa [17]) was greater than 4 µM and the IC50 (HEL [18]) was greater than 5 µM. The IC50 (HEL [19]) was greater than 5 µM, the IC50 [20] was 58000 nM and the IC50 (MDCK [21]) was greater than 4 µM. It also gave a CC50 (Homo sapiens [22]) of 148 µM, an IC50 (HEL [23]) of 5 µM and an IC50 (MT4 [24]) greater than 40 µM. The IC50 (Homo sapiens [25]) was 112 µM and the CC50 (MDCK [26]) was 4 µM.

`O=C(O)c1cc(C(=CCC23CC4CC(CC(C4)C2)C3)c2cc(Cl)c(O)c(C(=O)O)c2)cc(Cl)c1O` was tested, and the CC50 (MT4 [27]) was greater than 40 µM, the CC50 (Homo sapiens [28]) was 185 µM and the IC50 [3] was 7 µM. The MCC (HeLa [29]) was 20 µg/mL, the IC50 (HEL [4]) was greater than 5 µg/mL and the CC50 (CCRF-CEM [30]) was 105 µM. For the same compound, the MCC (HEL [31]) was 50 µg/mL, the MCC (Vero [32]) was 50 µg/mL and the IC50 (MDCK [7]) was greater than 4 µg/mL. For the same compound, the IC50 (Vero [8]) was greater than 20 µg/mL, the IC50 (HEL [9]) was greater than 5 µg/mL and the MCC (MDCK [33]) was 4 µg/mL. For the same compound, the IC50 (HEL [12]) was greater than 5 µg/mL, the IC50 (MT4 [13]) was greater than 40 µM and the IC50 (Vero [14]) was greater than 20 µg/mL. For the same compound, the IC50 (HEL [16]) was greater than 5 µg/mL, the IC50 (MOLT-4 [34]) was greater than 40 µM and the IC50 (HeLa [17]) was 4 µg/mL. The IC50 (HEL [18]) was 11 µg/mL, the IC50 (MOLT-4 [35]) was greater than 40 µM and the IC50 (HEL [19]) was greater than 20 µg/mL. It also gave an IC50 [20] of 370 nM, an IC50 (MDCK [21]) greater than 4 µg/mL and an IC50 (HEL [23]) greater than 5 µg/mL. It also gave an IC50 (Homo sapiens [25]) of 148 µM.

With `CC(CCC=C(c1cc(Cl)c(O)c(C(=O)O)c1)c1cc(Cl)c(O)c(C(=O)O)c1)[C@H]1CC[C@H]2[C@@H]3CC[C@@H]4CCCC[C@]4(C)[C@H]3CC[C@]12C` (some centres not stated) the CC50 (MT4 [27]) was 31.4 µM, the CC50 (Homo sapiens [28]) was 135 µM and the IC50 [3] was 2.2 µM. The MCC (HeLa [29]) was 100 µg/mL, the IC50 (HEL [4]) was 13 µg/mL and the CC50 (CCRF-CEM [30]) was 69.5 µM. It also gave an MCC (HEL [31]) of 50 µg/mL, an MCC (Vero [32]) of 20 µg/mL and an IC50 (MDCK [7]) greater than 12 µg/mL. It also gave an IC50 (Vero [8]) greater than 5 µg/mL, an IC50 (HEL [9]) greater than 20 µg/mL and an MCC (MDCK [33]) of 20 µg/mL. The IC50 (HEL [12]) was greater than 20 µg/mL, the IC50 (MT4 [13]) was 27.2 µM and the IC50 (Vero [14]) was greater than 5 µg/mL. For the same compound, the IC50 (HEL [16]) was greater than 20 µg/mL, the IC50 (MOLT-4 [34]) was 24 µM and the IC50 (HeLa [17]) was 4 µg/mL. For the same compound, the IC50 (HEL [18]) was greater than 20 µg/mL, the IC50 (MOLT-4 [35]) was 40 µM and the IC50 (HEL [19]) was greater than 20 µg/mL. It also gave an IC50 [20] of 1500 nM, an IC50 (MDCK [21]) greater than 20 µg/mL and an IC50 (HEL [23]) greater than 20 µg/mL. For the same compound, the IC50 (MT4 [24]) was greater than 31.3 µM and the IC50 (Homo sapiens [25]) was 39 µM.
